Screening results deposited in PubChem BioAssay by The Scripps Research Institute Molecular Screening Center.
PRMT1 FP inh = blocks human protein arginine methyltransferase 1. 1.3% of 370,000 active. inhibition, % at 2.79 µM. Q99873. recombinant PRMT1, activity-based probe fluorescence polarization;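 active means inhibition above about 21% made by adding two undisclosed values, limit read from the data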
SIAE inh = inhibitors of human sialic acid acetylesterase SIAE; AID 1053197; 0.69% of 370,000 active; Q9HAT2; SIAE FP-Rh probe binding, fluorescence polarization; inhibition, % at 9.66 µM;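 active means inhibition above a cutoff: mean of compounds within the control limits plus 3 SD of those, cut at about 17% in these data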;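 further: 0% = plate median of compound wells and 100% = probe without SIAE protein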
LEDGF integ inh = blocks HIV-1 LEDGF/p75-dependent DNA integration; TR-FRET IN-LEDGF/p75 DNA integration, Eu/Cy5; inhibition, % at 3.7 µM; 0.64% of 370,000 active;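 active means inhibition above the screen-wide mean plus 3 SD, cut at about 13% in these data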;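 further: signal is the Cy5 over europium emission ratio at 671 and 618 nm; 0% = plate median of compound wells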
MBD2 DNA inh = MBD2-methylated oligo binding inhibition; Q9UBB5; TR-FRET, MBD2 binding to methylated oligonucleotide; inhibition, % at 4.4 µM; 0.31% of 370,000 active; AID 686964; in the data active means inhibition above about 13%
TDP2 absorb = TDP2 (human) inhibition, absorbance primary screen; O95551; 0.34% of 370,000 active; inhibition, % at 12.8 µM; recombinant TDP2, T5PNP hydrolysis, p-nitrophenol absorbance 415 nm; AID 720702;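 active means inhibition above the mean of all tested compounds plus 3 SD, set per campaign, cut at about 25% in these data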;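 further: 0% = DMSO with enzyme and 100% = buffer with substrate but no TDP2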
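Assay system: recombinant human TDP2 / Reagent: T5PNP substrate at 5 mM, a TopII-DNA adduct mimic / Measured by: epi absorbance from released p-nitrophenol / Evaluation: % inhibition relative to enzyme-containing and enzyme-free wells / Control set: enzyme-free and DMSO wells / Replicates: each compound tested once, singlicate / Schedule: enzyme reaction with compound for 2 h at 37 °C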
UHRF1 MBD2 ctr = blocks human UHRF1 binding to methylated DNA | inhibition, % at 4.4 µM | Q96T88 | UHRF1 binding to methylated oligo, TR-FRET | AID 687016 | 0.75% of 370,000 active; in the data active means inhibition above about 21%;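 further: UHRF1 SRA domain binding a hemimethylated CpG hairpin DNA probe; 0% = median of test compound wells and 100% = reference inhibitor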
Target sequence (Q96T88 whole entry, looked up, the tested form may be a part): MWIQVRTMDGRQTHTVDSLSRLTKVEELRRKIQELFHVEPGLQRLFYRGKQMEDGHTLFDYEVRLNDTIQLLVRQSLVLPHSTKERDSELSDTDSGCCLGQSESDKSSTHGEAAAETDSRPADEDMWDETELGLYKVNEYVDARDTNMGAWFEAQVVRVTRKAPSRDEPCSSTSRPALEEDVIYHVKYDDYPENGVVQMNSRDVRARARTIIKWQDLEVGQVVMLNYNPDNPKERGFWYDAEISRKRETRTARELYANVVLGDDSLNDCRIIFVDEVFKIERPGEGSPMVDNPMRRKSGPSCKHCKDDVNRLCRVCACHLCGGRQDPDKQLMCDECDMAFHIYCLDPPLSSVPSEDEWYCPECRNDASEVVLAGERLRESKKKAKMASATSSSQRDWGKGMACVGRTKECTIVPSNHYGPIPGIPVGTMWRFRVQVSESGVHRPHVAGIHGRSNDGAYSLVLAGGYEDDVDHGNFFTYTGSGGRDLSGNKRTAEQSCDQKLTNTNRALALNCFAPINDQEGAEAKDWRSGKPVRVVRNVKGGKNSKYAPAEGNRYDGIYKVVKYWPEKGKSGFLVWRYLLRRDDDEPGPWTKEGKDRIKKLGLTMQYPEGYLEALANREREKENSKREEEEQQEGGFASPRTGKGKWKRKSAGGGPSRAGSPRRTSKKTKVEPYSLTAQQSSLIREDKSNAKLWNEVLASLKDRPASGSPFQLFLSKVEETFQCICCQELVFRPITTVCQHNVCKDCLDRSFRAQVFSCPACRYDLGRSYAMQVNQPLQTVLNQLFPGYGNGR
PRMT1 confirm = confirmation of human PRMT1 inhibitors; shares compounds with PRMT1 FP inh; recombinant His-PRMT1, activity-based probe fluorescence polarization; inhibition, % at 2.79 µM; 42% of 3,300 active; AID 687036;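 active means mean inhibition across replicates above the hit cutoff derived for the earlier primary screen, cut at about 22% in these data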
The depositor's hits bear a star; . = no result given. Compounds with a hit are over-represented: about 3.3% of the library has one in this group of screens.

SMILES | PRMT1 FP inh | SIAE inh | LEDGF integ inh | MBD2 DNA inh | TDP2 absorb | UHRF1 MBD2 ctr | PRMT1 confirm
O=[N+]([O-])c1ccc(Sc2cccc[n+]2[O-])c2nonc12 | 88* | -5 | 0 | -7 | 0 | -3 | 91*
CC1=C(C(=O)O)N2C(=O)[C@@H](NC(=O)[C@H](N)c3ccc(O)cc3)[C@H]2SC1 | 7 | 2 | -3 | 5 | 5 | 3 | .
COc1ccc(C(=O)OCCN2CCN(C3CN(Cc4cn(Cc5ccccc5C(F)(F)F)nn4)S(=O)(=O)C3)CC2)cc1OC (stereo not given) | -4 | 2 | 2 | 8 | -7 | 15 | .
COC(=O)C1CN(Cc2ccc(Cl)cc2)CCS(=O)(=O)N1Cc1cn(Cc2ccc(OC)cc2)nn1 (stereo not given) | -2 | -4 | 4 | 7 | -14 | 12 | .
O=C(NCC1COCCO1)C1CCN(S(=O)(=O)c2cccs2)CC1 (stereo not given) | -1 | -1 | -2 | 1 | 4 | -2 | .
CC(=O)NC1C(=O)N=C(SCC(=O)Nc2cccc(Cl)c2)NC1=O (stereo not given) | 39* | -4 | -3 | 3 | 10 | -5 | 8
N#Cc1ccc(CC(=O)c2ccccc2)[nH]c1=O | 29* | 7 | 6 | -7 | -4 | -2 | 0
CCN1Cc2nnn(Cc3ccccc3)c2-c2ccccc2S1(=O)=O | 0 | 6 | -1 | -3 | -3 | -2 | .
Cc1ccc(-c2nnc(NC(=O)COc3ccc(F)cc3Cl)o2)cc1C | 2 | -1 | -3 | -3 | -6 | 3 | .
Cc1ccc(C2CC2c2n[nH]c(=S)n2-c2cccc(C)c2)cc1 (stereo not given) | 26* | 5 | -3 | 1 | -7 | 3 | 17
O=C(/C=C/c1ccco1)NCC1COc2ccccc2O1 (stereo not given) | 33* | -10 | 0 | 0 | -7 | 5 | 16
COc1ccc(C(CCN2CCN(c3ccccc3)CC2)c2c(O)cc(OC)cc2OC)cc1 (stereo not given) | -5 | 2 | 1 | 3 | -6 | -5 | .
O=C1N/C(=C/c2ccc(N3CCOCC3)o2)C(=O)N1c1cccc(Cl)c1 | 30* | 2 | 3 | -5 | 4 | -2 | -7
COc1cc2[nH]c(=O)n(C3CCCCC3)c(=O)c2cc1OC | -3 | -5 | -6 | -9 | -19 | 0 | .
O=C(NNC(=O)c1ccc([N+](=O)[O-])cc1)c1ccc(NS(=O)(=O)c2cccs2)cc1 | 3 | -5 | 7 | 1 | 0 | 1 | .
CCc1ccc(-c2csc3[n+]2CCN3C(C)=O)cc1 | 72* | 2 | 0 | 1 | 9 | -1 | 46*
COc1ccc(CN2C(=O)C(CC(=O)NCCN3CCOCC3)CC(C(=O)N(C)C)=C2C)cc1 (stereo not given) | -5 | -1 | 5 | -5 | 2 | 1 | .
COC(=O)c1c(-c2cccnc2)csc1NC(=O)c1cc(C)on1 | 29* | -3 | -1 | 0 | 0 | 3 | 12
CCn1c(SCC(=O)Nc2ccc(S(=O)(=O)Nc3cc(C)nc(C)n3)cc2)nc2sc(C)c(C)c2c1=O | -2 | -3 | 1 | -13 | 5 | -2 | .
O=C1CC(NCc2ccc3c(c2)OCO3)C(=O)N1Cc1ccc2c(c1)OCO2 (stereo not given) | 56* | -1 | -2 | -1 | -5 | -1 | 0
CC(=O)Nc1ccc(S(=O)(=O)NCCSCc2ccco2)cc1 | 28* | -3 | 1 | 0 | -6 | -1 | 61*
O/N=C1/CCc2cccc3cccc1c23 | 4 | -3 | 3 | 0 | 3 | -3 | .
O=C1O[C@@H](c2ccc(O)cc2)Cc2cccc(O)c21 | -4 | 0 | -3 | -1 | -11 | 0 | .
Cc1ccc(-c2ccc(CN3C(C)C(=O)N(Cc4cn(Cc5ccco5)nn4)CCS3(=O)=O)cc2)cc1 (stereo not given) | 2 | -6 | 1 | -1 | 1 | -1 | .
O=C(Nc1ncccn1)c1cc([N+](=O)[O-])cc([N+](=O)[O-])c1 | 2 | 4 | -2 | -1 | -9 | 1 | .
SMILES | PRMT1 FP inh | SIAE inh | LEDGF integ inh | MBD2 DNA inh | TDP2 absorb | UHRF1 MBD2 ctr | PRMT1 confirm
O=[N+]([O-])c1ccc(N2CCN(Cc3ccccc3)CC2)c2c1no[n+]2[O-] | 54* | -7 | 3 | -18 | 13 | -20 | 19
COC(=O)[C@]12C[C@H](CC(=O)NCC34CC5CC(CC(C5)C3)C4)C(=O)N(CCc3ccc(OC)c(OC)c3)C1=C[C@H](C1CCCC1)O[C@@H]2C | -1 | -4 | 0 | -2 | -8 | -1 | .
COc1ccc(C(=O)OCCCN(C)C2CN(Cc3cn(Cc4cccc(F)c4)nn3)S(=O)(=O)C2)cc1OC (stereo not given) | 0 | 1 | -1 | 5 | 3 | 4 | .
COc1ccc(N2CC(C(=O)N3CCC(c4nc5ccccc5[nH]4)CC3)CC2=O)cc1 (stereo not given) | 0 | 2 | 1 | 2 | 19 | -1 | .
Cc1sc(Cc2nc(O)cs2)nc1-c1ccccc1 | 58* | 3 | 3 | 6 | -5 | 1 | 14
CN(C)/C=C1/Sc2ccccc2C1=O | 57* | -1 | -4 | -2 | -1 | -3 | 29*
CN1CCCN(C(=O)CSc2nnc(-c3cccnc3)n2C2CCCCC2)CC1 | 2 | 3 | -1 | 3 | 5 | -1 | .
Cc1cc(-c2nc3ncccc3o2)ccc1NC(=O)c1ccc([N+](=O)[O-])o1 | 14 | 0 | 3 | 1 | -3 | -2 | .
Cc1cc(Br)cn2c(Cc3ccccc3C(F)(F)F)c(-c3ccccc3)nc12 | 0 | -4 | -1 | -1 | 3 | 7 | .
CC1(C)CC(=O)C(C=Nc2ccc(C(=O)c3ccccc3)cc2N=CC2=C(O)CC(C)(C)CC2=O)=C(O)C1 | 77* | -9 | -6 | 1 | -15 | 9 | 0
CC(=O)Nc1cc(-c2ccccc2N(C)C)cn2c(-c3ccccc3)cnc12 | 6 | 6 | 0 | -4 | 2 | -6 | .
Cc1ccc(C2(C)NC(=O)N(CC(=O)Nc3nc(-c4ccccn4)cs3)C2=O)cc1 (stereo not given) | 26* | 8 | 1 | -3 | -3 | -6 | 38*
Cc1cccc(C(=O)Nc2nc3ncccn3c2-c2ccc(C(F)(F)F)cc2)c1 | -2 | 8 | 1 | 5 | 0 | 0 | .
CC1=C(C(=O)O)N2C(=O)C(NC(=O)c3nn(C)cc3[N+](=O)[O-])C2SC1 (stereo not given) | 33* | -1 | 4 | -1 | 7 | -4 | 44*
O=C1C(=Cc2cn(-c3ccccc3)nc2-c2ccc(OCc3ccccc3)cc2)SC(=S)N1CCS(=O)(=O)O | 43* | -97 | 1 | 7 | -2 | 0 | 5
O=C1NC(=S)SC1=C1CCCCCC1 | 32* | 3 | 5 | -2 | 5 | 2 | 0
